Assay results published in ChEMBL document CHEMBL2417525, “In vitro pharmacological and toxicological effects of norterpene peroxides isolated from the Red Sea sponge Diacarnus erythraeanus on normal and cancer cells” (J Nat Prod, 2013).
Active and inactive are the calls of the source. The calls are words filed in the database; no cut-off is given here.

Assays:
U-373MG ATCC [1] = assay: Induction of ROS production in human U373 cells at 10 uM after 48 hrs by flow cytometry; format: functional, cell-based
How it was run: (§1)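 Hs683 and U373 glioma cells were exposed to 10 μM for 48 and 72 h; the positive control was 4 mM H2O2 for 1 h. Cells were then loaded with 20 μM DCFH-DA in phenol-red-free RPMI for 1 h at 37 °C, washed twice and detached. Fluorescence was measured by flow cytometry, run once in quadruplicate.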

U-373MG ATCC [2] = assay: Cytotoxicity against human U373 cells assessed as growth inhibition at 10 uM after 24 hrs by MTT assay; format: functional, cell-based
MCF7 = assay: Cytotoxicity against human MCF7 cells after 72 hrs by MTT assay; format: functional, cell-based
How it was run: (§2)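 MTT reduction read by spectrophotometry after 72 h compound exposure; growth measured as treated vs control optical density, IC50 taken as the concentration giving 50% growth reduction. Six replicates per condition. Cells grown in RPMI with 10% heat-inactivated FBS, 4 mM glutamine, gentamicin and penicillin–streptomycin; NHDF fibroblasts were instead kept in FGM-2 fibroblast medium.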

U-373MG ATCC [3] = assay: Cytotoxicity against human U373 cells assessed as growth inhibition at 10 uM […] by quantitative video microscopic analysis; format: functional, cell-based
How it was run: (§3)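 Computer-assisted phase-contrast time-lapse microscopy in T25 flasks with 10 μM compound. Cells were counted on images at 6, 12, 24 h for U373 and A549, and at 24, 48, 72 h for SKMEL-28. Global growth is last-image count over first-image count. The ratio index is treated global growth over untreated control global growth. Run in triplicate.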

Hs 683 [4] = assay: Induction of ROS production in human Hs683 cells at 10 uM after 72 hrs by flow cytometry; format: functional; how it was run: as §1
A549 [5] = assay: Cytotoxicity against human A549 cells after 72 hrs by MTT assay; format: functional, cell-based; how it was run: as §2
A549 [6] = assay: Cytotoxicity against human A549 cells assessed as growth inhibition at 10 uM after 24 hrs by MTT assay; format: functional, cell-based
SK-MEL-28 [7] = assay: Cytotoxicity against human SK-MEL-28 cells assessed as growth inhibition at 10 uM after 24 to 72 hrs by quantitative video microscopic analysis; format: functional, cell-based; how it was run: as §3
HBL-100 = assay: Cytotoxicity against human HBL100 cells after 72 hrs by MTT assay; format: cell-based; settings: HBL-100, 72 h; how it was run: as §2
LoVo = assay: Cytotoxicity against human LoVo cells after 72 hrs by MTT assay; format: functional, cell-based; how it was run: as §2
SK-MEL-28 [8] = assay: Cytotoxicity against human SK-MEL-28 cells assessed as growth inhibition at 10 uM after 24 hrs by MTT assay; format: functional, cell-based
NHDF = assay: Cytotoxicity against human NHDF cells after 72 hrs by MTT assay; format: cell-based; how it was run: as §2
Hs 683 [9] = assay: Induction of apoptosis in human Hs683 cells at 1 uM after 72 hrs by TUNEL staining; format: functional, cell-based
[10] = Induction of ROS production in human U373 cells at 10 uM after 72 hrs by flow cytometry; format: functional, U-373MG ATCC; how it was run: as §1
[11] = Cytotoxicity against human Hs683 cells after 72 hrs by MTT assay; format: functional, cell-based, Hs 683; how it was run: as §2
PC-3 [12] = assay: Cytotoxicity against human PC3 cells after 72 hrs by MTT assay; format: functional, cell-based; how it was run: as §2
B16-F10 = assay: Cytotoxicity against mouse B16F10 cells after 72 hrs by MTT assay; format: functional, cell-based; settings: B16-F10, 72 h; how it was run: as §2
U-251 = assay: Cytotoxicity against human U251 cells after 72 hrs by MTT assay; format: functional, cell-based; how it was run: as §2
SK-MEL-28 [13] = assay: Cytotoxicity against human SK-MEL-28 cells after 72 hrs by MTT assay; format: functional, cell-based; how it was run: as §2
HaCaT = assay: Cytotoxicity against human HaCaT cells after 72 hrs by MTT assay; format: cell-based; how it was run: as §2
A549 [14] = assay: Cytotoxicity against human A549 cells assessed as growth inhibition at 10 uM […] by quantitative video microscopic analysis; format: functional, cell-based; how it was run: as §3
U-373MG ATCC [15] = assay: Induction of apoptosis in human U373 cells at 1 uM after 72 hrs by TUNEL staining; format: functional, cell-based
[16] = Cytotoxicity against human U373 cells after 72 hrs by MTT assay; format: functional, cell-based, U-373MG ATCC; how it was run: as §2
PC-3 [17] = assay: Induction of apoptosis in human PC3 cells at 1 uM after 72 hrs by TUNEL staining; format: functional
How it was run: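 TUNEL apoptosis staining with a commercial kit, read by flow cytometry. PC3 prostate cells were untreated or exposed to 1 μM for 72 h, four replicates. Kit-supplied lymphoma cells served as extra negative and positive controls.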

[18] = Homo sapiens, MCF7, 72 h, read-out: IC50
[19] = Homo sapiens, A549, 72 h, read-out: IC50
[20] = Homo sapiens, Hs 683, 72 h, read-out: IC50
[21] = Homo sapiens, PC-3, 72 h, read-out: IC50
[22] = Homo sapiens, U-251, 72 h, read-out: IC50
[23] = Homo sapiens, SK-MEL-28, 72 h, read-out: IC50
[24] = Homo sapiens, U373 MG, 72 h, read-out: IC50

SMILES	IC50 (MCF7; [18]) [µM]	IC50 (A549 [5]; [19]) [µM]	IC50 [11, 20] [µM]	IC50 (PC-3 [12]; [21]) [µM]	IC50 (U-251; [22]) [µM]	IC50 (SK-MEL-28 [13]; [23]) [µM]	IC50 [16, 24] [µM]	also measured
CC1=C(CC/C(C)=C/CC[C@@]2(C)CC[C@H]([C@H](C)C(=O)O)OO2)C(C)(C)CCC1	7	3	4	8	8	8	7	Activity (U-373MG ATCC [1]): Active; growth inhibition (GI) (U-373MG ATCC [2]): Active; growth inhibition (GI) (U-373MG ATCC [3]): Active; Activity (Hs 683 [4]): 30%; growth inhibition (GI) (A549 [6]): Active; growth inhibition (GI) (SK-MEL-28 [7]): Active; IC50 (HBL-100): 3 µM; IC50 (LoVo): 6 µM; growth inhibition (GI) (SK-MEL-28 [8]): Active; IC50 (NHDF): 26 µM; Activity (Hs 683 [9]): inactive; Activity [10]: 30%; IC50 (B16-F10): 3 µM; IC50 (HaCaT): 23 µM; growth inhibition (GI) (A549 [14]): Active; Activity (U-373MG ATCC [15]): inactive
C=C1CCC[C@@H]2[C@@H](CC[C@@]3(C)CC[C@H]([C@H](C)C(=O)O)OO3)[C@H](C)CC[C@@]12C [SIGMOSCEPTRELLIN B]	> 100	> 100	> 100	> 100	> 100	> 100	> 100	
C=C1CCCC(C)(C)C1(O)CC/C(C)=C/CC[C@]1(C)CC[C@@H]([C@@H](C)C(=O)O)OO1 (stereo partly specified) [HURGHAPEROXIDE]	45	31	37	73	87	73	83	
COC(=O)[C@H](C)[C@H]1CC[C@@](C)(CCC2=C(C)CCCC2(C)C)OO1 [NUAPAPUIN A METHYL ESTER]	51	25	38	80	91	80	99	
C=C1CCC[C@@H]2[C@@](C)(CC[C@@]3(C)CC[C@H]([C@H](C)C(=O)OC)OO3)[C@H](C)CC[C@@]12C	36	24	35	44	54	44	53	
C/C(=C\CC[C@]1(C)CC[C@@H]([C@@H](C)C(=O)O)OO1)CCC12OC1(C)CCCC2(C)C (relative stereo)	6	3	3	2		22	7	
O=C1N[C@@H]2C(=C[C@H](O)[C@@H](O)[C@H]2O)c2cc3c(c(O)c21)OCO3 [NARCICLASINE]								Activity (PC-3 [17]): >85%
CC1=C(CC[C@]2(C)O[C@H]2CC[C@]2(C)CC[C@@H]([C@@H](C)C(=O)O)OO2)C(C)(C)CCC1 (relative stereo)	4	3	3	1		15	4	
COC(=O)[C@@H](C)[C@H]1CC[C@@](C)(CCC2=C(C)CCCC2(C)C)OO1								IC50 (MCF7; mcf7): ND(Unstable); IC50 (A549 [5]; a549): ND(Unstable); IC50 ([11]; hs 683): ND(Unstable); IC50 (PC-3 [12]; pc-3): ND(Unstable); IC50 (U-251; u-251): ND(Unstable); IC50 (SK-MEL-28 [13]; sk-mel-28): ND(Unstable); IC50 ([16]; u-373mg atcc): ND(Unstable)
